The results in this text go back to ChEMBL document CHEMBL4513216, “Probing the Open Global Health Chemical Diversity Library for Multistage-Active Starting Points for Next-Generation Antimalarials” (ACS Infect Dis, 2020).

The nature of this data set: Toxicity liver stage against HepG2, at 10uM. The settings on record: human, HepG2-A16-CD81EGFP cells; read-out: INHIBITION
Further details: test concentration 10 uM, cell line HepG2-A16-CD81EGFP. The data set is classed as cell-based. The method, boiled down: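 Uninfected HepG2-A16-CD81EGFP cells, 3 × 10^3 per well, 1536-well, plated on prespotted compound at 10 μM final, parasite-free screening media added to match infected plates; puromycin 10 μM positive, DMSO 0.5% negative; run in parallel with 48 h PbLuc assay at 37 °C, 5% CO2; viability by CellTiter-Glo luminescence, normalized to controls.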

For `CCC(=O)N1CCC(c2nnc(Cn3cncn3)n2C2CC2)CC1`, the cytotoxicity at 10 µM is -15.4%. For `Cn1ccnc1C(=O)N[C@@H]1CN(Cc2cccs2)[C@@H]2CCCO[C@@H]21`, the cytotoxicity at 10 µM came to 3.16%.

`COc1ccc2c(c1)C(=O)N(C)C1(CCN(CC3CC3)CC1)N2`: the cytotoxicity at 10 µM amounted to 6.4%. `Cc1cc(C2CCCN(CCNS(=O)(=O)c3ccccc3)C2)n[nH]1` (stereo unspecified): the cytotoxicity at 10 µM is -28.5%. In the case of `COCCNC(=O)c1ccoc1CN1c2ccccc2CC1C` (stereo unspecified), the cytotoxicity at 10 µM was 5.41%. Regarding `CC(O)c1cccc(Nc2nc(NCCO)c3ccccc3n2)c1` (stereo unspecified), the cytotoxicity at 10 µM amounted to 18.4%. The same measure for `CC(C)C1CN(c2ncccn2)CCC(=O)N1CC1CC1` (stereo unspecified): 0.0666%; for `CN1CCC(Oc2ccc(NC(=O)c3ccccc3)cc2)CC1`: -5.13%.

Consider `O=C(CCc1ccsc1)N1CCCCC1Cn1cccn1` (stereo unspecified), for which the cytotoxicity at 10 µM is -5.78%. As to `CCCNC(=O)C(C)Oc1ccccc1` (stereo unspecified), the cytotoxicity at 10 µM is -6.68%.

For the compound `CN1C[C@H]2CC[C@@H](CC1=O)N2C(=O)c1ccc(-c2ccccc2)[nH]c1=O`, the cytotoxicity at 10 µM turned out to be 5.91%. The same measure for `CCc1cc(CNC(=O)C2CCCN(C(=O)NCC(C)C)C2)[nH]n1` (stereo unspecified): 7.23%; for `O=c1c2cccc(C(F)(F)F)c2ncn1C1CCNC1` (stereo unspecified): -38.3%; for `CC(=O)Nc1ncc(S(=O)(=O)Nc2ccc3c(c2)OCCO3)s1`: 2.93%.

As to `Cn1ccc(C2CCCCCN2C(=O)c2cccnc2)n1` (stereo unspecified), the cytotoxicity at 10 µM is 6.16%. As for `O=C(c1c[nH]cn1)N1CCC(F)(F)C2(CCN(c3cnccn3)C2)C1` (stereo unspecified), the figure is 8.19%; as for `CNC(=O)NC(=O)C(C)N1CCCc2cc(OC)ccc2C1` (stereo unspecified), 9.77%; as for `COC(=O)NCC(=O)NC(c1ccc(Cl)cc1)C(F)(F)F` (stereo unspecified), 9.09%. In the case of `Cn1nnc2cc(C(=O)N3CCC(Nc4cccnn4)CC3)ccc21`, the cytotoxicity at 10 µM is -2.85%.

Take `O=C(Nc1cccnc1)[C@H]1C[C@H]2CN(C(=O)NC3CCCC3)C[C@@H]1O2`: the cytotoxicity at 10 µM is 2.96%. As for `CNC(=O)CN1CC[C@H]2CN(C(=O)c3ccccc3C)C[C@H]2C1`, the figure is 0.793%. The same measure for `COc1ccc(NC(=O)C(C)(C)C)cc1OCc1cccnc1`: -41.1%; for `CCS(=O)(=O)N1C[C@@H](OCc2cccnc2)[C@H]2OCCC[C@H]21`: 3.6%; for `Cc1cc(CN2CCCC2)cc(Oc2nc(C)cnc2C)c1`: -2.54%. For the compound `Cn1ccnc1CN1CCN(CC(O)c2ccc(F)c(F)c2)CC1` (stereo unspecified), the cytotoxicity at 10 µM was -12.9%. The same measure for `Cc1nc(CCCNC(=O)Nc2ccc(F)cc2F)n[nH]1`: -2.9%; for `COc1cc(S(=O)(=O)N2CCc3ccccc32)cc(C(=O)O)c1OC`: -7.54%; for `NC1CCc2nc(-c3ccncc3)nc(Nc3cccc(F)c3)c2C1` (stereo unspecified): 26.4%. As for `Cc1nc2c(c(NC3CCN(Cc4ccccc4)CC3)n1)CCNCC2`, the figure is -6.74%; as for `Cc1nc(C2CCCN(C(=O)c3cnn(C4CCCCC4)c3)C2)no1` (stereo unspecified), -6.37%; as for `COCCN(C)CCN1CC2(CCN(C3CCOC3)CC2)OC1=O` (stereo unspecified), 4.63%.

On to `Cc1cc(CN2CC[C@H]3C[C@@H](c4nc(C5CC5)cs4)O[C@@H]3C2)no1`, for which the cytotoxicity at 10 µM was -104%. The same measure for `COc1cc2c(cc1CNC(Cc1cccs1)c1nccs1)OCO2` (stereo unspecified): -1.88%. In the case of `CCN(CC1CCCO1)C(=O)Nc1cc(OC)c(OC)cc1C` (stereo unspecified), the cytotoxicity at 10 µM is -10.9%.

As to `CC(=O)NCCNC(=O)c1cnc(-c2ccc(C)cc2C)s1`, the cytotoxicity at 10 µM was -7.95%. Take `Cc1ccc(N(CCC#N)C(=O)CN2CCCC2c2ccsc2)cc1C` (stereo unspecified): the cytotoxicity at 10 µM was -11.2%.

On to `O=C(c1n[nH]c2ccccc12)N1CCCC1c1noc(C2CC2)n1` (stereo unspecified), for which the cytotoxicity at 10 µM was -10.8%. As for `COc1nn(C)c2c1CCCN(S(=O)(=O)c1cccc(C)c1)C2`, the cytotoxicity at 10 µM was -133%. As for `CC(Nc1ncnc2c1CCNC2)c1ccc2c(c1)CCCC2` (stereo unspecified), the figure is 42%; as for `Cn1ccc(C(=O)NC2CCN(c3ncccn3)CC2)cc1=O`, -7.32%; as for `CCc1nc(CN(C(C)=O)C2CCN(CCc3cnn(C)c3)C2)no1` (stereo unspecified), -6.38%. For `Cn1cnc2ccc(NC(=O)CC3CCN(C4CCCCC4)CC3)cc21`, the cytotoxicity at 10 µM worked out at 25.9%. The same measure for `CCc1noc(C2CCCCN2C(=O)c2cccs2)n1` (stereo unspecified): 6.5%. As for `Cc1ccc(CN2CCNC(C(=O)NC3CC3)C2)cc1C` (stereo unspecified), the figure is -3.41%. The same measure for `Cc1cnn(CC(C)NCc2ccc(OCc3cscn3)cc2)c1` (stereo unspecified): -9.35%; for `O=c1[nH]ccc2cc(-c3cc(O)cc(CCC4CCCCN4)c3)ccc12` (stereo unspecified): 1.81%. Consider `O=c1ccc2c([nH]1)CCN(S(=O)(=O)c1ccc3c(c1)OCCO3)C2`, for which the cytotoxicity at 10 µM is -3.06%.

Regarding `Cc1cccn2c(CNC(C)CCn3cccn3)cnc12` (stereo unspecified), the cytotoxicity at 10 µM amounted to 21.6%.

As for `Cc1nn(CC(=O)N2CCN(c3ccncc3)CC2)c(C)c1Cl`, the cytotoxicity at 10 µM is -17.8%. The same measure for `CC(C)Cc1cc(C(=O)N2CC(OCc3ccccc3F)C2)n(C)n1`: 8.92%; for `COc1ccccc1CNC(=O)C(C)N1CC(n2nc(C)cc2C)C1` (stereo unspecified): 7.54%; for `COc1ccc(-c2nnc([C@H]3CCN(C4CCC4)C3)o2)cc1`: -8.1%. On to `O=C(NCC(=O)N1CCCC1)c1nc(Cc2c(Cl)cccc2Cl)no1`, for which the cytotoxicity at 10 µM was determined as 2.63%. As for `COc1ccc(CN2Cc3cn(C)nc3C(COCC3CC3)C2)cc1` (stereo unspecified), the figure is -78.5%; as for `CC(NC(=O)NCCCOc1ccccc1F)c1nncn1C` (stereo unspecified), -8.77%.

Turning to `CCn1c(C)cc(C(=O)N2CCC(NC(=O)c3ccc(C)o3)CC2)c1C`, the cytotoxicity at 10 µM was -7.45%.

Consider `COc1ccccc1OCC(=O)N1C[C@@H]2CN(C)CCO[C@@H]2C1`, for which the cytotoxicity at 10 µM is -2.94%. As for `CCC(Nc1nc(C)nc2c1cnn2C)c1ncnn1CC` (stereo unspecified), the figure is -7.17%; as for `CCc1nc(CN(C)C2CCN(CCn3cccn3)C2)no1` (stereo unspecified), -2.21%; as for `O=C(NCCc1cccnc1)N1CCCC1c1ccsc1` (stereo unspecified), -6.82%. For `NCC1CN(C(=O)Cn2ncc(N3CCCCC3)cc2=O)CCO1` (stereo unspecified), the cytotoxicity at 10 µM was -8.27%. Consider `Cc1ccn(C)c(=O)c1NC(=O)N(C)Cc1cccc(OC(C)C)c1`, for which the cytotoxicity at 10 µM was 2.29%. `Cn1cc(C(=O)N2CCCC(c3ccncc3)C2)cn1` (stereo unspecified): the cytotoxicity at 10 µM is -13%. Consider `Cc1ccc(N2C[C@@H]3CN(Cc4ccsc4)CCO[C@@H]3C2)nn1`, for which the cytotoxicity at 10 µM stood at 3.32%. The same measure for `Cc1noc(C)c1C(=O)N1CCCCC1c1cc(C)n2ccnc2n1` (stereo unspecified): 15.8%; for `O=C(NCC1(O)CCOc2ccccc21)Nc1ccccc1` (stereo unspecified): -4.2%.

As to `CS(=O)(=O)N1CCCC12CCCN(C(=O)c1ccno1)C2` (stereo unspecified), the cytotoxicity at 10 µM is -172%. As for `CCn1ncc2c1C(COC)CN(Cc1ccsc1)C2` (stereo unspecified), the figure is -7.47%; as for `Fc1ccccc1CN1C[C@H](OCC2CCOCC2)[C@H]2OCCC[C@H]21`, -2.4%; as for `CCOc1cc(F)ccc1NC(=O)N(C)Cc1cnn(C)c1`, -17%.

As for `Cn1nc(Cn2ccnc2)c2c1CN(C(=O)c1ccc[nH]1)C2`, the cytotoxicity at 10 µM is -62.7%. As for `CCOc1cccc(CNc2cccc(C(=O)OC)c2)c1O`, the figure is 7.36%. As for `COCC(=O)NCCSCCOc1cccc(Br)c1`, the cytotoxicity at 10 µM was -9.2%. On to `CC[C@@]1(O)CCN(CCCOc2ccc(C(N)=O)cc2)C[C@H]1O`, for which the cytotoxicity at 10 µM is -5.03%.

`CCC(CC)C(CNC(=O)Nc1cnn(CCOC)c1)N(C)C` (stereo unspecified): the cytotoxicity at 10 µM is -6.87%. As for `COc1ccnc(N2CCN(C(=O)c3cscn3)CC2)n1`, the figure is 0.883%. The same measure for `O=C(NCc1ccnc(C2CCCOC2)n1)c1cccs1` (stereo unspecified): 0.44%; for `CCS(=O)(=O)NCCNC(=O)c1cnc(-c2ccccc2)nc1`: 13.8%; for `O=C(NCCNc1ncccn1)C1CCN(C(=O)c2ccoc2)CC1`: -12.6%.

Regarding `Cn1ccnc1S(=O)(=O)C(C(=O)N1CCCCC1)c1ccccc1` (stereo unspecified), the cytotoxicity at 10 µM turned out to be 24.5%. The same measure for `CCNS(=O)(=O)c1ccc(C)c(C(=O)N(C)Cc2ccccc2C)c1`: 0.997%; for `CC(C)(C)NS(=O)(=O)c1ccc(NC(=O)C2CC2)cc1`: -6.73%; for `Cc1cnc(C(=O)N2CCN(Cc3csc(C)n3)CC2)cn1`: -132%. The same measure for `Cc1nc(N2CCOCC2)nc(C)c1NC(=O)c1ccco1`: 1.9%; for `CC(C)n1nnc2c(sc3nc(N4CCOCC4)c4c(c32)CCC4)c1=O`: 3.26%. As for `CN(C)C(=O)C1CCC2(CCN(Cc3ccc4ccccc4n3)CC2)O1` (stereo unspecified), the figure is 5.09%; as for `Cc1ccc(CN(C)CC(=O)NC2(C)CCS(=O)(=O)C2)cc1` (stereo unspecified), 5.05%. In the case of `CCC(C)(C)NC(=O)CN(Cc1cccc(O)c1)C1CCC(O)CC1` (stereo unspecified), the cytotoxicity at 10 µM was -2.22%. As for `O=C(C1CCCC1)N1CC2(CCCN(C3COC3)C2)Cc2ccccc21` (stereo unspecified), the figure is 9.96%; as for `Cc1cnn(CC2CCCN2C(=O)c2ccc3[nH]c(=O)[nH]c3c2)c1` (stereo unspecified), -3.98%. Take `COc1c(Br)cc(Br)cc1CNC(C)Cn1cccn1` (stereo unspecified): the cytotoxicity at 10 µM stood at 3.64%. Consider `CCn1ccc(-c2cc(C(=O)O)n3ncc(Br)c3n2)n1`, for which the cytotoxicity at 10 µM was -4.81%. The same measure for `Cn1cc(NS(=O)(=O)c2ccc(F)c(F)c2)ccc1=O`: -9.59%; for `OC1(CNCCSc2ccccn2)CNCCOC1` (stereo unspecified): -9.41%; for `O=C(c1ccc(F)c(F)c1)N1CCCC1CN1CCCC1` (stereo unspecified): 2.92%. In the case of `O=S(=O)(c1ccc(Cl)cc1)N1CCC(OCc2ccccn2)C1` (stereo unspecified), the cytotoxicity at 10 µM was 1.48%.
